Results taken from publication PMC3733550 (Biochemical pharmacology, 2011).
Where two headings read alike, the source gives them in different places. Marks after values point to notes of the source that are not given here. Each block holds one molecule with its values, some of them ahead of it.

Key:
[1] = system: ABCG2-expressing MDA-MD-231/R cells; assay: Re-sensitization of MDA-MB-231/R cells to mitoxantrone; type: cell-based, human
[2] = biological target: T1, ABCG2 (Homo sapiens, UniProt Q9UNQ0); conditions: read-out: EC50 PhA; increasing PhA content in ABCG2 over-expressing MDA-MB-231/R cells; cited from earlier work
T1 sequence (Q9UNQ0 1-655): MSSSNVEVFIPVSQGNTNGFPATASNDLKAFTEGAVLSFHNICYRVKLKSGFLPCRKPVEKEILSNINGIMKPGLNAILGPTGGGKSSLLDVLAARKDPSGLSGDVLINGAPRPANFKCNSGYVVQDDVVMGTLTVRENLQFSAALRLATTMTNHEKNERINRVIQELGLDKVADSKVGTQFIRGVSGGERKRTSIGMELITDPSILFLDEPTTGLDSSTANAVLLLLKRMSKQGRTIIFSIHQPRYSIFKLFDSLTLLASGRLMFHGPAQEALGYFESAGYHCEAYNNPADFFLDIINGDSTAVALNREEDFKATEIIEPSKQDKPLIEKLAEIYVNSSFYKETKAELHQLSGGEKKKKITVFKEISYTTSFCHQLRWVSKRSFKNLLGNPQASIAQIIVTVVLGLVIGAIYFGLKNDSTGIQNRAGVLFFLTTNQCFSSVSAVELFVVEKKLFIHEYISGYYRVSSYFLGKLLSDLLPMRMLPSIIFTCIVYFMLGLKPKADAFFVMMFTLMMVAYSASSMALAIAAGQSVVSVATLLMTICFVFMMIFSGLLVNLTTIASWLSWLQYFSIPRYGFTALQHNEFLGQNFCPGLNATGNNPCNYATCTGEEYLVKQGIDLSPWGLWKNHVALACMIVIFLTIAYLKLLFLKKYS

[3] = system: ABCG2 expression in MDA-MB-231/R cells; assay: Western blot analysis of ABCG2 protein levels in MDA-MB-231/R cells; type: cell-based, human; conditions: 72 h; A-2 0.5 μM or 1 μM; MX 0.1 μM
[4] = system: MDA-MB-231/V cells; assay: Growth inhibition by mitoxantrone in parental MDA-MB-231/V cells; type: cell-based; conditions: Homo sapiens, MDA-MB-231, 72 h, read-out: IC50 value of MX in MDA-MB-231/V cells
[5] = system: MDA-MB-231/V; assay: Cell cytotoxicity by MTT assay on MDA-MB-231/V cells; type: cell-based, human; conditions: % of control cells (1% DMSO)
In short: (§1)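 Cells grown in RPMI 1640 with 10% FBS and 1.0 mg/ml geneticin at 37°C, 5% CO2, and used within 10 passages. 10^4 cells/well were seeded for 24 h, then exposed for 72 h to test compound (5 or 10 μM; 1% v/v DMSO final). After a PBS wash, MTT was added (3 h, 37°C), formazan dissolved in DMSO, and A590 read. Viability is % of 1% DMSO controls, mean (SD) of three independent determinations.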

[6] = biological target: T1, ABCG2; assay: Photoaffinity labeling of ABCG2 with [125I]-IAAP in MCF-7 FLV1000 membranes; type: binding; conditions: test compound 5 μM
[7] = system: MDA-MB-231/R; assay: Cell cytotoxicity by MTT assay on MDA-MB-231/R cells; type: cell-based, human; conditions: % of control cells (1% DMSO)
In short: as §1

[8] = biological target: T1, ABCG2; assay: ABCG2 ATPase assay; type: biochemical

SMILES: COc1ccc2c3c([nH]c2c1)[C@H](C=C(C)C)N1C(=O)[C@@H]2CCCN2C(=O)[C@@H]1C3 [FTC, fumitremorgin C]
- Resistance index ([1]; MX + test compound 0.05 μM, IC50 of MX R cells + test compound / IC50 of MX V cells): 7.4
- EC50 [2]: 1300 nM

SMILES: O=C1c2c(O)ccc(O)c2C(=O)c2c(NCCNCCO)ccc(NCCNCCO)c21 [Mitoxantrone]
- Effect on ABCG2 protein levels in R cells [3]: no effect
- IC50 ([1]; Homo sapiens, MDA-MB-231, 72 h, read-out: IC50 of mitoxantrone): 920 nM
- IC50 [4]: 70 nM

- Effect on photolabelling of ABCG2 by [125I]-IAAP (in words) [6]: minimal changes
- ATPase activity (fold stimulation) [8]: 2.8 fold
- EC50 [8]: 190 nM
SMILES: O=C1/C(=C/c2ccccc2)Oc2ccccc21 [UA-1]
- % Viability MDA-MB-231/V 5 μM ([5]; 5 μM): 98 (9) ^d %
- % Viability MDA-MB-231/V 10 μM ([5]; 10 μM): 103 (7) ^c %
- % Viability MDA-MB-231/R 5 μM ([7]; 5 μM): 68 (10) ^d %
- % Viability MDA-MB-231/R 10 μM ([7]; 10 μM): 60 (8) ^c %
